Columns and labels:
[1] = test system: Trypanosoma brucei brucei; experiment: Antitrypanosomal activity against Trypanosoma brucei brucei MITat 1.2 variant 221 after 72 hrs; assay type: functional, organism-based
In short: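 Bloodstream-form parasites grown axenically in HMI-9, seeded late log phase at 10⁵ cells/mL, exposed with or without compound 72 h at 37 °C, humidified 5% CO₂. p-Nitrophenyl phosphate (20 mg/mL solution in 1 M NaOAc pH 5.5, 1% Triton X-100) added, further 6-8 h at 37 °C; acid phosphatase read at 405 nm. IC50 versus untreated control from four-parameter dose-response fit.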

PC-3 = experiment: Cytotoxicity against human PC3 cells; assay type: cell-based
Leishmania donovani = experiment: Antileishmanial activity against Leishmania donovani MHOM/SD/62/IS-CL2D axenic amastigotes after 3 days; assay type: functional, organism-based; conditions: 72 h
In short: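 Amastigote-like L. donovani parasites were grown axenically in vitro and exposed to compounds for three days. Viability was read with a tetrazolium dye-based reagent, following a previously described protocol.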

Vero = experiment: Cytotoxicity against african green monkey Vero cells; assay type: cell-based; conditions: Chlorocebus sabaeus
[2] = Selectivity of IC50 for Trypanosoma brucei brucei MITat 1.2 variant 221 to IC50 for african green monkey Vero cells

For `CC1(C)CCc2cc(-c3coc4cc(O)cc(O)c4c3=O)cc(O)c2O1`, the IC50 [1] was 77 µM, the IC50 (PC-3) was 79.3 µM and the IC50 (Leishmania donovani) was 68.3 µM.

Work on `C=CC(C)(C)c1cc(OC)c(OC)cc1-c1coc2cc(OC)cc(O)c2c1=O` [TRIMETHYLFREMONTIN] yielded an IC50 [1] of 32.3 µM, an IC50 (PC-3) of 146 µM and an IC50 (Leishmania donovani) of over 250 µM.

`Oc1ccc2c(c1O)OCC1c3cc4c(cc3OC21)OCO4` (racemic) showed an IC50 (Vero) of 3.3 µM, an IC50 [1] of 3.7 µM and an IC50 (PC-3) of 28 µM. For the same compound, the IC50 (Leishmania donovani) was 37.3 µM.

Work on `O=C(/C=C/c1ccc(O)cc1)c1ccc(O)cc1O` [ISOLIQUIRITIGENIN] yielded an IC50 (Vero) of 65.6 µM, an IC50 [1] of 32.8 µM and an IC50 (PC-3) of 46.4 µM. It also gave an IC50 (Leishmania donovani) of 20.7 µM.

For `COc1ccc(-c2coc3cc(OC)ccc3c2=O)cc1`, the IC50 [1] was over 100 µM.

With `O=c1c(-c2ccccc2)coc2cc(O)ccc12` [7-HYDROXY ISOFLAVONE] the IC50 [1] was 94.2 µM and the IC50 (Leishmania donovani) was 113 µM.

In the case of `O=c1c(-c2ccc(O)c(O)c2)coc2cc(O)ccc12`, the IC50 (Vero) is reported as 135 µM and the IC50 [1] is reported as 7.1 µM.

Compound `COc1ccc(-c2coc3cc(O)cc(O)c3c2=O)cc1` [BIOCHANIN] has an IC50 [1] of 12.3 µM and an IC50 (Leishmania donovani) of 89.9 µM.

For `O=c1c(-c2ccc(O)cc2)coc2cc(O)cc(O)c12` [GENISTEIN], the IC50 (Vero) was 32.9 µM, the IC50 [1] was 4.2 µM and the IC50 (Leishmania donovani) was 73 µM.

For `COc1cc([C@@H]2c3cc4c(cc3[C@H](O)[C@H]3COC(=O)[C@H]23)OCO4)cc(OC)c1OC` [PODOFILOX], the IC50 (PC-3) was 0.0125 µM.

For `Cc1ccc(C(=O)Nc2ccc(S(=O)(=O)O)c3cc(S(=O)(=O)O)cc(S(=O)(=O)O)c23)cc1NC(=O)c1cccc(NC(=O)Nc2cccc(C(=O)Nc3cc(C(=O)Nc4ccc(S(=O)(=O)O)c5cc(S(=O)(=O)O)cc(S(=O)(=O)O)c45)ccc3C)c2)c1` [SURAMIN], the IC50 [1] was 0.19 µM.

`COc1cc2cc(c1Cl)N(C)C(=O)C[C@H](OC(=O)C(C)C)[C@]1(C)O[C@@H]1[C@H](C)[C@@H]1C[C@@](O)(NC(=O)O1)[C@H](OC)/C=C/C=C(\C)C2` [ANSAMITOCIN P3] showed an IC50 (Vero) of 0.0012 µM.

With `COc1ccc(-c2coc3cc(O)ccc3c2=O)cc1` [FORMONONETIN] the IC50 [1] was 90.2 µM.

For `CC1(C)CCc2c(-c3coc4cc(O)cc(O)c4c3=O)ccc(O)c2O1`, the IC50 [1] was 57.9 µM, the IC50 (PC-3) was 107 µM and the IC50 (Leishmania donovani) was 38.4 µM.

`COc1ccc2c(C=O)c(-c3cc4c(cc3O)OCO4)oc2c1` showed an IC50 (Vero) of over 250 µM, an IC50 [1] of over 250 µM and an IC50 (PC-3) of over 250 µM. The IC50 (Leishmania donovani) was over 250 µM.

With `C=CC(C)(C)c1cc(OC)c(OC)cc1-c1coc2cc(OC)cc(OC)c2c1=O` the IC50 [1] was 41.7 µM, the IC50 (PC-3) was 134 µM and the IC50 (Leishmania donovani) was 86 µM.

Compound `COc1cc(O)c2c(=O)c(-c3ccc(O)cc3)coc2c1` [PRUNETIN] has an IC50 [1] of 20.2 µM.

`CC1(C)CC[C@]2(C(=O)O)CC[C@]3(C)C(=CC[C@@H]4[C@@]5(C)CC[C@H](O)C(C)(C)[C@@H]5CC[C@]43C)[C@@H]2C1` [OLEANOLIC_ACID] gave an IC50 (Vero) of over 250 µM, an IC50 [1] of 43.1 µM and an IC50 (PC-3) of 211 µM. For the same compound, the IC50 (Leishmania donovani) was over 250 µM.

`O=c1c(-c2ccc(O)cc2)coc2cc(O)ccc12` [DAIDZEIN] gave an IC50 [1] of 23.7 µM.

With `N=C(N)c1ccc(OCCCCCOc2ccc(C(=N)N)cc2)cc1` [PENTAMIDINE] the IC50 (Leishmania donovani) was 1.5 µM.

`CC(C)=CCc1c(-c2coc3cc(O)cc(O)c3c2=O)ccc(O)c1O` gave an IC50 (Vero) of 37.5 µM, an IC50 [1] of 12.1 µM and an IC50 (PC-3) of 12.7 µM. It also gave an IC50 (Leishmania donovani) of 13 µM.

Work on `Oc1ccc2c(c1)OCC1c3cc4c(cc3OC21)OCO4` (racemic) yielded an IC50 (Vero) of over 250 µM, an IC50 [1] of 130 µM and an IC50 (PC-3) of over 250 µM. It also gave an IC50 (Leishmania donovani) of over 250 µM.

For `C=CC(C)(C)c1cc(OC(C)=O)c(OC(C)=O)cc1-c1coc2cc(OC(C)=O)cc(OC(C)=O)c2c1=O` [FREMONTIN TETRAACETATE], the IC50 [1] was 67.8 µM, the IC50 (PC-3) was 66.2 µM and the IC50 (Leishmania donovani) was 42.7 µM.

`COc1cc(OC)c2c(=O)c(-c3cc(CC=C(C)C)c(OC)c(OC)c3)coc2c1` showed an IC50 (Vero) of 44.3 µM, an IC50 [1] of 7.8 µM and an IC50 (PC-3) of 30.9 µM. The IC50 (Leishmania donovani) was 41.4 µM.

Compound `COc1ccc(-c2coc3cc(O)ccc3c2=O)cc1O` [CALYCOSIN] has an IC50 (Vero) of 159 µM, an IC50 [1] of 12.7 µM and an IC50 (PC-3) of 130 µM. It also gave a Selectivity ratio [2] of 15 and an IC50 (Leishmania donovani) of 100 µM.

With `O=c1cc(-c2ccc(O)cc2)oc2cc(O)cc(O)c12` [APIGENIN] the IC50 [1] was 11.9 µM.

In the case of `CC(C)=CCc1cc(-c2coc3cc(O)cc(O)c3c2=O)cc(O)c1O` [GLYCYRRHISOFLAVONE], the IC50 (Vero) is reported as 52.8 µM, the IC50 [1] is reported as 33 µM and the IC50 (PC-3) is reported as 62.1 µM. For the same compound, the IC50 (Leishmania donovani) was 46.3 µM.
